ChEMBL document CHEMBL1759852, “A comparative study of proapoptotic potential of cyano analogues of boswellic acid and 11-keto-boswellic acid” (Eur J Med Chem, 2011)
The source made the active and inactive calls. The calls are words filed in the database; no cut-off is given here.

Legend:
HL-60 [1] = assay: Induction of apoptosis in human HL60 cells assessed as late apoptotic cells at 4 uM after 6 hrs using Annexin-V-FITC/propidium iodide staining by flow cytometry (reference value: 1%); format: functional
Summary of the method: (§1)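 HL-60 cells (1 × 10^6/ml) treated 6 h at varied concentrations; camptothecin 4 μM 6 h positive control. AnnexinV-FITC and propidium iodide staining per kit; FL-1 versus FL-2 flow cytometry with quadrant statistics for apoptotic and necrotic populations; representative of three experiments.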

HL-60 [2] = assay: Induction of apoptosis in human HL60 cells assessed as DNA ladder formation at 4 uM after 9 hrs by agarose gel electrophoresis; format: functional, cell-based
HL-60 [3] = assay: Induction of apoptosis in human HL60 cells assessed as early apoptotic cells at 4 uM after 6 hrs using Annexin-V-FITC/propidium iodide staining by flow cytometry (reference value: 6%); format: functional; summary of the method: as §1
HL-60 [4] = assay: Cell cycle arrest in human HL60 cells assessed as accumulation at sub-G1 phase at 4 uM after 18 hrs by flow cytometry relative to control

Question: How did the Activity (HL-60 [1]) turn out when `CC[C@@]1(O)C(=O)OCc2c1cc1n(c2=O)Cc2cc3ccccc3nc2-1` [CAMPTOTHECIN] was run?
Answer: 4%

Question: What about the Activity (HL-60 [2]) of the same compound?
Answer: Active

Question: And the Activity (HL-60 [3])?
Answer: 35%

Question: What about the Activity (HL-60 [4]) of the same compound?
Answer: 96%
